Data from ChEMBL document CHEMBL5380865, “Linearization of the Brevicidine and Laterocidine Lipopeptides Yields Analogues That Retain Full Antibacterial Activity” (J Med Chem, 2023).
Values after ≈ are worked out from the molar mass of the structure shown. Where a SMILES comes first, the peptide text is derived from it. Bridges are numbered along the chain shown (N, C = ends). [ ]: non-standard residue; d: D form. The star is where a group is joined. ξ: configuration not given here. Octanoyl(7-Me) = CC(C)CCCCCC(=O)*; Hexanoyl(4ξ-Me) = CCC(C)CCC(=O)*; dOrn = NCCC[C@@H](N)C(=O)O; Orn = NCCC[C@H](N)C(=O)O; Dap = NC[C@H](N)C(=O)O; Alloc = C=CCOC(=O)*; OAll = C=CCO*

Columns and labels:
[1] = Hemolytic activity in sheep red blood cell assessed as hemolysis at 1 to 128 ug/ml incubated for 1 hrs relative to control; type: toxicity, cell-based, Ovis aries, Erythrocyte; conditions: sheep red blood cells (erythrocytes), at 1 to 128 µg/mL, dose 1-128 µg/ml, read-out: Activity
How it was run: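 Defibrinated sheep erythrocytes washed five times in PBS with 0.002% Tween20 and normalized so the Triton control reads 2.5–3.0 at 415 nm. Mixed 1:1 with compound serial dilutions (128–1 μg/mL) and incubated 1 h at 37 °C, 500 rpm. Supernatant A415 is background-corrected with buffer and expressed as percent of 0.1% Triton X-100 (final). Run in triplicate.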

Escherichia coli = experiment: Antibacterial activity Escherichia coli ATCC 25922 assessed as inhibition of visible bacterial growth incubated for 18 hrs by microbroth dilution assay; type: functional
How it was run: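 CLSI broth microdilution. Strains streaked from glycerol stocks onto blood agar (16 h, 37 °C); single colonies grown in TSB at 37 °C, 220 rpm, to OD600 about 0.5. Diluted in MHB to 2 × 10^5 CFU/mL and mixed 1:1 with compounds serially diluted in MHB from DMSO stocks (colistin from water stocks), polypropylene plates. Sealed, 18 h at 37 °C, 600 rpm. MIC taken as lowest concentration preventing visible growth, three technical replicates.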

Compound	hemolysis at 1 h [1] [%]	MIC (Escherichia coli) [µg/mL]
CC[C@H](C)[C@H](NC(=O)[C@@H](NC(=O)[C@H](Cc1c[nH]c2ccccc12)NC(=O)[C@@H](CCCN)NC(=O)CNC(=O)[C@H](CCCN)NC(=O)[C@@H](CCCN)NC(=O)[C@@H](Cc1c[nH]c2ccccc12)NC(=O)[C@@H](Cc1ccc(O)cc1)NC(=O)[C@@H](CO)NC(=O)CCCCCC(C)C)[C@@H](C)O)C(=O)N[C@@H](CC(N)=O)C(=O)NCC(N)=O ({Octanoyl(7-Me)}-[dS][dY][dW][dOrn][Orn]G[dOrn]WTING-NH2)	< 0.1	
CCC(C)CCC(=O)N[C@H](CC(N)=O)C(=O)N[C@H](Cc1ccc(O)cc1)C(=O)N[C@H](Cc1c[nH]c2ccccc12)C(=O)N[C@H](CCCN)C(=O)N[C@@H](CCCN)C(=O)NCC(=O)N[C@H](CCCN)C(=O)N[C@@H](Cc1c[nH]c2ccccc12)C(N)=O (stereo not given in full) ({Hexanoyl(4ξ-Me)}-[dN][dY][dW][dOrn][Orn]G[dOrn]W-NH2)	< 0.1	
CCC(C)CCC(=O)N[C@H](CC(N)=O)C(=O)N[C@H](Cc1ccc(O)cc1)C(=O)N[C@H](Cc1c[nH]c2ccccc12)C(=O)N[C@H](CCCN)C(=O)N[C@@H](CCCN)C(=O)NCC(=O)N[C@H](CCCN)C(=O)N[C@@H](Cc1c[nH]c2ccccc12)C(=O)N[C@H](C(=O)N[C@H](C(=O)NCC(=O)N[C@@H](CO)C(=O)O)[C@@H](C)CC)[C@@H](C)O (stereo not given in full) ({Hexanoyl(4ξ-Me)}-[dN][dY][dW][dOrn][Orn]G[dOrn]WTIGS-OH)	< 0.1	
CC[C@H](C)[C@H](NC(=O)[C@H](CC(C)C)NC(=O)[C@H](Cc1c[nH]c2ccccc12)NC(=O)[C@@H](CCCN)NC(=O)CNC(=O)[C@H](CCCN)NC(=O)[C@@H](CCCN)NC(=O)[C@@H](Cc1c[nH]c2ccccc12)NC(=O)[C@@H](Cc1ccc(O)cc1)NC(=O)[C@@H](CO)NC(=O)CCCCCC(C)C)C(=O)N[C@@H](CC(N)=O)C(=O)NCC(=O)NCC(N)=O ({Octanoyl(7-Me)}-[dS][dY][dW][dOrn][Orn]G[dOrn]WLINGG-NH2)	< 0.1	
CCC(C)CCC(=O)N[C@H](CC(N)=O)C(=O)N[C@H](Cc1ccc(O)cc1)C(=O)N[C@H](Cc1c[nH]c2ccccc12)C(=O)N[C@H](CCCN)C(=O)N[C@@H](CCCN)C(=O)NCC(=O)N[C@H](CCCN)C(=O)N[C@@H](Cc1c[nH]c2ccccc12)C(=O)N[C@@H]1C(=O)N[C@@H]([C@@H](C)CC)C(=O)NCC(=O)N[C@@H](CO)C(=O)O[C@@H]1C (stereo not given in full) ({Hexanoyl(4ξ-Me)}-[dN][dY][dW][dOrn][Orn]G[dOrn]WTIGS; ester 9-C)	< 0.1	
C=CCOC(=O)CC[C@H](NC(=O)[C@H](Cc1c[nH]c2ccccc12)NC(=O)[C@@H](CCCN)NC(=O)CNC(=O)[C@H](CCCN)NC(=O)[C@@H](CCCN)NC(=O)[C@@H](Cc1c[nH]c2ccccc12)NC(=O)[C@@H](Cc1ccc(O)cc1)NC(=O)[C@@H](CO)NC(=O)CCCCCC(C)C)C(=O)N[C@H](C(=O)N[C@@H](CC(N)=O)C(=O)NCC(=O)NCC(N)=O)[C@@H](C)CC ({Octanoyl(7-Me)}-[dS][dY][dW][dOrn][Orn]G[dOrn]WE(OAll)INGG-NH2)	< 0.1	
CC[C@H](C)[C@H](NC(=O)[C@H](CO)NC(=O)[C@H](Cc1c[nH]c2ccccc12)NC(=O)[C@@H](CCCN)NC(=O)CNC(=O)[C@H](CCCN)NC(=O)[C@@H](CCCN)NC(=O)[C@@H](Cc1c[nH]c2ccccc12)NC(=O)[C@@H](Cc1ccc(O)cc1)NC(=O)[C@@H](CO)NC(=O)CCCCCC(C)C)C(=O)N[C@@H](CC(N)=O)C(=O)NCC(=O)NCC(N)=O ({Octanoyl(7-Me)}-[dS][dY][dW][dOrn][Orn]G[dOrn]WSINGG-NH2)	< 0.1	
CCC(C)CCC(=O)N[C@H](CC(N)=O)C(=O)N[C@H](Cc1ccc(O)cc1)C(=O)N[C@H](Cc1c[nH]c2ccccc12)C(=O)N[C@H](CCCN)C(=O)N[C@@H](CCCN)C(=O)NCC(=O)N[C@H](CCCN)C(=O)N[C@@H](Cc1c[nH]c2ccccc12)C(=O)N[C@H](C(=O)N[C@H](C(=O)NCC(=O)N[C@@H](CO)C(N)=O)[C@@H](C)CC)[C@@H](C)O (stereo not given in full) ({Hexanoyl(4ξ-Me)}-[dN][dY][dW][dOrn][Orn]G[dOrn]WTIGS-NH2)	< 0.1	
CC[C@H](C)[C@H](NC(=O)[C@H](CC(N)=O)NC(=O)[C@H](Cc1c[nH]c2ccccc12)NC(=O)[C@@H](CCCN)NC(=O)CNC(=O)[C@H](CCCN)NC(=O)[C@@H](CCCN)NC(=O)[C@@H](Cc1c[nH]c2ccccc12)NC(=O)[C@@H](Cc1ccc(O)cc1)NC(=O)[C@@H](CO)NC(=O)CCCCCC(C)C)C(=O)N[C@@H](CC(N)=O)C(=O)NCC(=O)NCC(N)=O ({Octanoyl(7-Me)}-[dS][dY][dW][dOrn][Orn]G[dOrn]WNINGG-NH2)	< 0.1	
CC[C@H](C)[C@H](NC(=O)[C@@H](NC(=O)[C@H](Cc1c[nH]c2ccccc12)NC(=O)[C@@H](CCCN)NC(=O)CNC(=O)[C@H](CCCN)NC(=O)[C@@H](CCCN)NC(=O)[C@@H](Cc1c[nH]c2ccccc12)NC(=O)[C@@H](Cc1ccc(O)cc1)NC(=O)[C@@H](CO)NC(=O)CCCCCC(C)C)[C@@H](C)O)C(=O)N[C@@H](CC(N)=O)C(=O)NCC(=O)NCC(N)=O ({Octanoyl(7-Me)}-[dS][dY][dW][dOrn][Orn]G[dOrn]WTINGG-NH2)	< 0.1	
CCC(C)CCC(=O)N[C@H](CC(N)=O)C(=O)N[C@H](Cc1ccc(O)cc1)C(=O)N[C@H](Cc1c[nH]c2ccccc12)C(=O)N[C@H](CCCN)C(=O)N[C@@H](CCCN)C(=O)NCC(=O)N[C@H](CCCN)C(=O)N[C@@H](Cc1c[nH]c2ccccc12)C(=O)N[C@H](C(N)=O)[C@@H](C)O (stereo not given in full) ({Hexanoyl(4ξ-Me)}-[dN][dY][dW][dOrn][Orn]G[dOrn]WT-NH2)	< 0.1	
CC(C)CCCCCC(=O)N[C@H](CO)C(=O)N[C@H](Cc1ccc(O)cc1)C(=O)N[C@H](Cc1c[nH]c2ccccc12)C(=O)N[C@H](CCCN)C(=O)N[C@@H](CCCN)C(=O)NCC(=O)N[C@H](CCCN)C(=O)N[C@@H](Cc1c[nH]c2ccccc12)C(N)=O ({Octanoyl(7-Me)}-[dS][dY][dW][dOrn][Orn]G[dOrn]W-NH2)	< 0.1	
CC[C@H](C)[C@H](NC(=O)[C@@H](NC(=O)[C@H](Cc1c[nH]c2ccccc12)NC(=O)[C@@H](CCCN)NC(=O)[C@H](C)NC(=O)[C@H](CCCN)NC(=O)[C@@H](CCCN)NC(=O)[C@@H](Cc1c[nH]c2ccccc12)NC(=O)[C@@H](Cc1ccc(O)cc1)NC(=O)[C@@H](CO)NC(=O)CCCCCC(C)C)[C@@H](C)O)C(=O)N[C@@H](CC(N)=O)C(=O)NCC(=O)NCC(N)=O ({Octanoyl(7-Me)}-[dS][dY][dW][dOrn][Orn]A[dOrn]WTINGG-NH2)		4 (≈ 2.45 µM)
C=CCOC(=O)NC[C@H](NC(=O)[C@H](Cc1c[nH]c2ccccc12)NC(=O)[C@@H](CCCN)NC(=O)CNC(=O)[C@H](CCCN)NC(=O)[C@@H](CCCN)NC(=O)[C@@H](Cc1c[nH]c2ccccc12)NC(=O)[C@@H](Cc1ccc(O)cc1)NC(=O)[C@@H](CO)NC(=O)CCCCCC(C)C)C(=O)N[C@H](C(=O)N[C@@H](CC(N)=O)C(=O)NCC(=O)NCC(N)=O)[C@@H](C)CC ({Octanoyl(7-Me)}-[dS][dY][dW][dOrn][Orn]G[dOrn]W[Dap](Alloc)INGG-NH2)	< 0.1	
CC(C)CCCCCC(=O)N[C@H](CO)C(=O)N[C@H](Cc1ccc(O)cc1)C(=O)N[C@H](Cc1c[nH]c2ccccc12)C(=O)N[C@H](CCCN)C(=O)N[C@@H](CCCN)C(=O)NCC(=O)N[C@H](CCCN)C(=O)N[C@@H](Cc1c[nH]c2ccccc12)C(=O)N[C@H](C(N)=O)[C@@H](C)O ({Octanoyl(7-Me)}-[dS][dY][dW][dOrn][Orn]G[dOrn]WT-NH2)	< 0.1	> 32
CCC(C)CCC(=O)N[C@H](CC(N)=O)C(=O)N[C@H](Cc1ccc(O)cc1)C(=O)N[C@H](Cc1c[nH]c2ccccc12)C(=O)N[C@H](CCCN)C(=O)N[C@@H](CCCN)C(=O)NCC(=O)N[C@H](CCCN)C(=O)N[C@@H](Cc1c[nH]c2ccccc12)C(=O)N[C@H](C(=O)N[C@H](C(N)=O)[C@@H](C)CC)[C@@H](C)O (stereo not given in full) ({Hexanoyl(4ξ-Me)}-[dN][dY][dW][dOrn][Orn]G[dOrn]WTI-NH2)	< 0.1	
CC[C@H](C)[C@H](NC(=O)[C@H](Cc1ccccc1)NC(=O)[C@H](Cc1c[nH]c2ccccc12)NC(=O)[C@@H](CCCN)NC(=O)CNC(=O)[C@H](CCCN)NC(=O)[C@@H](CCCN)NC(=O)[C@@H](Cc1c[nH]c2ccccc12)NC(=O)[C@@H](Cc1ccc(O)cc1)NC(=O)[C@@H](CO)NC(=O)CCCCCC(C)C)C(=O)N[C@@H](CC(N)=O)C(=O)NCC(=O)NCC(N)=O ({Octanoyl(7-Me)}-[dS][dY][dW][dOrn][Orn]G[dOrn]WFINGG-NH2)	0.6	
C=CCOC(=O)NC[C@H](NC(=O)[C@H](Cc1c[nH]c2ccccc12)NC(=O)[C@@H](CCCN)NC(=O)CNC(=O)[C@H](CCCN)NC(=O)[C@@H](CCCN)NC(=O)[C@@H](Cc1c[nH]c2ccccc12)NC(=O)[C@@H](Cc1ccc(O)cc1)NC(=O)[C@@H](CC(N)=O)NC(=O)CCC(C)CC)C(=O)N[C@H](C(=O)NCC(N)=O)[C@@H](C)CC (stereo not given in full) ({Hexanoyl(4ξ-Me)}-[dN][dY][dW][dOrn][Orn]G[dOrn]W[Dap](Alloc)IG-NH2)	< 0.1	
CC[C@H](C)[C@H](NC(=O)[C@@H](NC(=O)[C@H](Cc1c[nH]c2ccccc12)NC(=O)[C@@H](CCCN)NC(=O)CNC(=O)[C@H](CCCN)NC(=O)[C@@H](CCCN)NC(=O)[C@@H](Cc1c[nH]c2ccccc12)NC(=O)[C@@H](Cc1ccc(O)cc1)NC(=O)[C@@H](CO)NC(=O)CCCCCC(C)C)[C@@H](C)O)C(=O)N[C@@H](CC(N)=O)C(=O)NCC(=O)NCC(=O)O ({Octanoyl(7-Me)}-[dS][dY][dW][dOrn][Orn]G[dOrn]WTINGG-OH)	< 0.1	
